Variants at the floor of the assay were thinned out.
B1: tRNA (parent)
chain: GUUCCGUUGGCGUAAUGGUAACGCGUCUCCCUCCUAAGGAGAAGACUGCGGGUUCGAGUCCCGUACGGAACG

Variants of: B1
Experiment: yeast fitness relative to wild type (ratio to wild type); higher = fitter; tRNA-Arg(CCU), competitive growth, 37 C, YPD
In short: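 Variants of the tRNA-Arg(CCU) gene were chemically synthesised with a 3% per-site mutation rate across 69 sites and placed at the native genomic locus in Saccharomyces cerevisiae. Six parallel replicates of the pooled strains were competed in YPD at 37°C for 24 hours, and gene amplicons from the start and end populations were read by 100-nucleotide paired-end sequencing. Darwinian fitness relative to wild type was derived from changes in genotype frequencies. Genotypes required ≥ 100 starting reads, and estimates < 0.5 were set to 0.5.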

Variant | yeast fitness
C24U G50C | 0.774
G25A C31A A45C G50A | 0.536
G25A U26A C31U G38A A42G A43U G67C | 0.613
C24U G58C | 0.89
G25C C31U U32A | ≤ 0.5
G25A G48A | 0.981
G25A A45U A57U | ≤ 0.5
G25C A42C C61U | ≤ 0.5
G25A A42C | 0.868
C24U C49U G56C | 0.542
C24U G67C | 0.698
C24U G67U | 0.869
G25A U47G C49A | 0.548
G25C A40G U47A A57C G63A | ≤ 0.5
G25A G67A | 0.875
G25A C31G A45U | 0.612
C24U G39A A57C | 0.727
G25A A45U C62A | 0.54
G25A G44C | 1.04
G25A C27U A69C | 0.73
G25A A37U U54A | ≤ 0.5

Variant | yeast fitness
C24U C31A U54C A57U | 0.547
G25A C31U A43C A57C | ≤ 0.5
C24U G48C C55U | 0.614
G25A C27G C60A | ≤ 0.5
C24U C33G C34U A57U | 0.583
C24U U47C C55G A70U | 0.642
G25A G41A G56A | 0.871
G25A C46A G52C G68A | ≤ 0.5
G25A C29A C55A | 0.625
C24U U32G G51A | ≤ 0.5
C24U U26C A57U | ≤ 0.5
C24U C29G A43C C55G G68A | ≤ 0.5
C24U C29A U32A C46G A70C | ≤ 0.5
G25A U47C G56C C60U A70U | ≤ 0.5
C24U G38A G51A G52C | 0.634
G25C A40C C49U | 0.76
G25C C34U G56A | ≤ 0.5
C24U U47A U64C C66U | ≤ 0.5
G25A A69U | 1.04
C24U U32G A40U U53C U64G | ≤ 0.5
G25C C27A C30G | ≤ 0.5

Variant | yeast fitness
G25A U28A A43U | 0.835
C24U G25A C30U C46A A65U | 0.562
G25A A43G G48C | 0.573
G25C A69U | 0.929
G25A C60U | 0.808
C24U G44A C49A U59A | 0.528
G25A C31U G41U | 0.739
C24U C62A A69C | 0.524
C24U C62A A69G | 0.502
G25A C46U G50C | 0.556
G25A C30G C49U | 0.594
G25A C49A | 0.691
G25A C29A G38A | ≤ 0.5
C24U C61A G67A | ≤ 0.5
G25A A45C C66U G67C | 0.608
G25C C27G C46G C55A | ≤ 0.5
C24U C33U C34G A40U | ≤ 0.5
G25A C33U | 0.655
C24U C34G G63U A70U | 0.542
G25C C31U A65U | 0.726
G25C C30U A70C | 0.596

Variant | yeast fitness
G25A U32A U53A A70C | ≤ 0.5
G25C C29G C30U C49G | 0.61
C24U C27G U47C G56C U64C G68C | ≤ 0.5
G25A C27G A45U C55A | ≤ 0.5
G25A C49U C55U | 0.683
G25A U32C G41A | 0.546
G25A C55G U59A G63A | ≤ 0.5
G25A C61U G63C | 0.528
G25A C34G G50C C62A | ≤ 0.5
C24U C31A | 0.786
G25C C33A A57U A69U | 0.548
G25A C62U G68A | 0.641
C24U U32C C46A | 0.967
C24U C30A A37G U64A C66U A70G | ≤ 0.5
G25A G41A G67A | 0.59
G25A C34U A43U | ≤ 0.5
C24U U35A A42G A69U | ≤ 0.5
G25C C29U | 0.688
G25C C29G | 0.703
C24U C27U A40G G44A | ≤ 0.5
